The record followed here is ChEMBL document CHEMBL1177711, “Novel quinolizidinyl derivatives as antiarrhythmic agents: 2. Further investigation” (J Med Chem, 2010).

Each structure is given as a SMILES string. Calls of active or inactive are those of the source.

What is called inhibition is how much of the control response was suppressed. One may read the EC50 as the concentration giving half of the maximal effect.

The species named for one experiment is Cavia porcellus. The experiment can be described thus: Agonist activity at muscarinic M2 receptor in guinea pig left atrium assessed as negative ionotropic activity in presence of carbachol. Type of experiment: functional, tissue-based. The following applies: Cardiac atrium.
Experiment [1] concerns Aorta. The experiment can be described thus: Vasorelaxant activity in potassium depolarized guinea pig aortic strip assessed as inhibition of calcium-induced contraction at 100 uM. The following applies: Cavia porcellus. Type of experiment: functional.
Experiment [2] in a line: Negative inotropic activity against potassium-induced contraction in guinea pig left atrium assessed as decrease in developed tension. Type of experiment: functional, tissue-based. To be noted: Cavia porcellus, Cardiac atrium.
A short description of experiment [3]: Negative chronotropic activity against potassium-induced contraction in guinea pig left atrium assessed as decrease atrial rate at 100 uM relative to control. In kind it is functional, Cavia porcellus, Cardiac atrium. Details: scale not given: the % may be the effect or the level left.
Experiment [4] is described as follows: Negative inotropic activity against potassium-induced contraction in guinea pig left atrium assessed as decrease in developed tension at 50 uM relative to control. In kind it is functional, Cavia porcellus, Cardiac atrium. Details: scale not given: the % may be the effect or the level left.
Experiment [5] can be described thus: Antiarrhythmic activity in sinusoidal alternating current-induced guinea pig left atrium assessed as increase in current strength at which extra beats occur at 0.5 uM measured every 30 mins. In kind it is functional, Cavia porcellus, Cardiac atrium. The procedure, abridged: (§1)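 Isolated guinea pig left atria, electrically driven at 1 Hz, were exposed to sinusoidal alternating current to induce arrhythmia. The read-out was the rise in the ac-arrhythmia threshold over concentrations up to 100 μM.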

Experiment [6] in a line: Negative inotropic activity against potassium-induced contraction in guinea pig left atrium assessed as decrease in developed tension at 0.5 uM relative to control. Details: scale not given: the % may be the effect or the level left. Type of experiment: functional, Cavia porcellus, Cardiac atrium.
Experiment [7] is described as follows: Antiarrhythmic activity in sinusoidal alternating current-induced guinea pig left atrium assessed as increase in current strength at which extra beats occur measured every 30 mins. In kind it is functional, tissue-based. To be noted: Cavia porcellus, Cardiac atrium, 0.5 h. The method, boiled down:
as §1

Experiment [8] in a line: Antiarrhythmic activity in sinusoidal alternating current-induced guinea pig left atrium assessed as increase in current strength at which extra beats occur at 10 uM measured every 30 mins. In kind it is functional, Cavia porcellus, Cardiac atrium. The method, boiled down:
as §1

Experiment [9] can be described thus: […] chronotropic activity against potassium-induced contraction in guinea pig left atrium assessed as decrease atrial rate at 100 uM relative to control. Details: scale not given: the % may be the effect or the level left. In kind it is functional, Cavia porcellus, Cardiac atrium.
Experiment [10] relates to Aorta. The experiment in a line: Vasorelaxant activity in potassium depolarized guinea pig aortic strip assessed as inhibition of calcium-induced contraction at 50 uM. Type of experiment: functional. To be noted: Cavia porcellus.
Experiment [11] is described as follows: Negative chronotropic activity against potassium-induced contraction in guinea pig left atrium assessed as decrease atrial rate. The following applies: Cavia porcellus, Cardiac atrium. In kind it is functional, tissue-based.
A short description of experiment [12]: Negative chronotropic activity against potassium-induced contraction in guinea pig left atrium assessed as decrease atrial rate at 50 uM relative to control. Set-up: scale not given: the % may be the effect or the level left. Type of experiment: functional, Cavia porcellus, Cardiac atrium.
Experiment [13] in a line: Antiarrhythmic activity in sinusoidal alternating current-induced guinea pig left atrium assessed as increase in current strength at which extra beats occur at 100 uM measured every 30 mins. In kind it is functional, Cavia porcellus, Cardiac atrium. The procedure, abridged: as §1
A short description of experiment [14]: Cardioprotective effect in Langendorff perfused guinea pig spontaneously beating […] assessed as duration of ventricular action potential at 10 uM (RVb = 140 to 161 +/- 2 to 8 ms). In kind it is functional, Cavia porcellus, Cardiac ventricle. The procedure, abridged:
(§2)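 Whole guinea pig hearts were Langendorff-perfused and their ECG recorded at graded concentrations. Intervals read were PR (atrioventricular conduction time), QT (ventricular action potential duration) and QRS (intraventricular conduction time).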

A short description of experiment [15]: Cardioprotective effect in Langendorff perfused guinea pig spontaneously beating […] assessed as duration of ventricular action potential at 1 uM (RVb = 140 to 161 +/- 2 to 8 ms). Type of experiment: functional, Cavia porcellus, Cardiac ventricle. The procedure, abridged:
as §2

Experiment [16] in a line: Cardioprotective effect in Langendorff perfused guinea pig spontaneously beating […] assessed as atrioventicular conduction time at 1 uM (RVb = 50 to 55 +/- 1 to 4 ms). In kind it is functional. The following applies: Cavia porcellus. The method, boiled down: as §2
Experiment [17] in a line: Ratio of compound to auinidine for antiarrhythmic activity in sinusoidal alternating current-induced guinea pig left atrium. In kind it is functional, Cavia porcellus, Cardiac atrium. The method, boiled down:
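The antiarrhythmic EC50 was taken from the ac-arrhythmia threshold rise in 1 Hz-driven guinea pig left atria, using probit analysis.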

Experiment [18] can be described thus: Cardioprotective effect in Langendorff perfused guinea pig spontaneously beating […] assessed as duration of ventricular action potential at 0.1 uM (RVb = 140 to 161 +/- 2 to 8 ms). Type of experiment: functional, Cavia porcellus, Cardiac ventricle. The procedure, abridged: as §2
Experiment [19] in a line: Cardioprotective effect in Langendorff perfused guinea pig spontaneously beating […] assessed as duration of ventricular action potential at 0.01 uM (RVb = 140 to 161 +/- 2 to 8 ms). In kind it is functional, Cavia porcellus, Cardiac ventricle. The method, boiled down: as §2
Experiment [20] is described as follows: Cardioprotective effect in Langendorff perfused guinea pig spontaneously beating […] assessed as duration of ventricular action potential at 0.001 uM (RVb = 140 to 161 +/- 2 to 8 ms). In kind it is functional, Cavia porcellus, Cardiac ventricle. The method, boiled down: as §2
Experiment [21] in a line: Cardioprotective effect in Langendorff perfused guinea pig spontaneously beating […] assessed as intraventicular conduction time at 10 uM (RVb = 19 to 24 +/- 1 to 2 ms). In kind it is functional. To be noted: Cavia porcellus. The procedure, abridged:
as §2

Experiment [22] can be described thus: Cardioprotective effect in Langendorff perfused guinea pig spontaneously beating […] assessed as intraventicular conduction time at 1 uM (RVb = 19 to 24 +/- 1 to 2 ms). To be noted: Cavia porcellus. Type of experiment: functional. The procedure, abridged:
as §2

Experiment [23] in a line: Cardioprotective effect in Langendorff perfused guinea pig spontaneously beating […] assessed as intraventicular conduction time at 0.1 uM (RVb = 19 to 24 +/- 1 to 2 ms). In kind it is functional. The following applies: Cavia porcellus. The method, boiled down:
as §2

The nature of experiment [24]: Cardioprotective effect in Langendorff perfused guinea pig spontaneously beating […] assessed as intraventicular conduction time at 0.01 uM (RVb = 19 to 24 +/- 1 to 2 ms). In kind it is functional. The following applies: Cavia porcellus. The procedure, abridged: as §2
The nature of experiment [25]: Cardioprotective effect in Langendorff perfused guinea pig spontaneously beating […] assessed as intraventicular conduction time at 0.001 uM (RVb = 19 to 24 +/- 1 to 2 ms). In kind it is functional. To be noted: Cavia porcellus. The procedure, abridged: as §2
Experiment [26] is described as follows: Cardioprotective effect in Langendorff perfused guinea pig spontaneously beating […] assessed as atrioventicular conduction time at 10 uM (RVb = 50 to 55 +/- 1 to 4 ms). Type of experiment: functional. The following applies: Cavia porcellus. The procedure, abridged:
as §2

Experiment [27] is described as follows: Cardioprotective effect in Langendorff perfused guinea pig spontaneously beating […] assessed as atrioventicular conduction time at 0.1 uM (RVb = 50 to 55 +/- 1 to 4 ms). In kind it is functional. To be noted: Cavia porcellus. The method, boiled down:
as §2

Experiment [28] is described as follows: Cardioprotective effect in Langendorff perfused guinea pig spontaneously beating […] assessed as atrioventicular conduction time at 0.01 uM (RVb = 50 to 55 +/- 1 to 4 ms). To be noted: Cavia porcellus. Type of experiment: functional. The procedure, abridged: as §2
The nature of experiment [29]: Cardioprotective effect in Langendorff perfused guinea pig spontaneously beating […] assessed as atrioventicular conduction time at 0.001 uM (RVb = 50 to 55 +/- 1 to 4 ms). Type of experiment: functional. The following applies: Cavia porcellus. The method, boiled down: as §2
Experiment [30] has as its system Heart. The experiment in a line: Cardioprotective effect in Langendorff perfused guinea pig spontaneously beating […] assessed as heart rat at 0.001 uM (RVb = 175 to 190 +/- 5 to 11 bpm). Type of experiment: functional, Cavia porcellus.
Experiment [31] has as its system Heart. The experiment in a line: Cardioprotective effect in Langendorff perfused guinea pig spontaneously beating […] assessed as heart rat at 0.01 uM (RVb = 175 to 190 +/- 5 to 11 bpm). Type of experiment: functional, Cavia porcellus.
Experiment [32] concerns Heart. The experiment can be described thus: Cardioprotective effect in Langendorff perfused guinea pig spontaneously beating […] assessed as heart rat at 0.1 uM (RVb = 175 to 190 +/- 5 to 11 bpm). Type of experiment: functional, Cavia porcellus.
The test system of experiment [33] is Heart. The experiment in a line: Cardioprotective effect in Langendorff perfused guinea pig spontaneously beating […] assessed as heart rat at 1 uM (RVb = 175 to 190 +/- 5 to 11 bpm). Type of experiment: functional, Cavia porcellus.
Experiment [34] concerns Heart. The experiment can be described thus: Cardioprotective effect in Langendorff perfused guinea pig spontaneously beating […] assessed as heart rat at 10 uM (RVb = 175 to 190 +/- 5 to 11 bpm). Type of experiment: functional, Cavia porcellus.
Experiment [35] can be described thus: Negative inotropic activity against potassium-induced contraction in guinea pig left atrium assessed as decrease in developed tension at 10 uM relative to control. In kind it is functional, Cavia porcellus, Cardiac atrium. Set-up: scale not given: the % may be the effect or the level left.
Experiment [36] is described as follows: Antiarrhythmic activity in sinusoidal alternating current-induced guinea pig left atrium assessed as increase in current strength at which extra beats occur at 5 uM measured every 30 mins. Type of experiment: functional, Cavia porcellus, Cardiac atrium. The procedure, abridged: as §1

With `C[N+](C)(C)CCOC(N)=O`, the inhibition result in the experiment listed under Cavia porcellus is “inactive”.
In the case of `O=C(Cn1nc2ccccc2n1)NC[C@@H]1CCCN2CCCC[C@H]12`, the inhibition at 100 µM in the experiment on Aorta [1] worked out at 4%. The EC50 in experiment [2] was 35 nM. In addition, the Activity stood at 34% in [3], 98% in experiment [4] and 26% in experiment [5].
With `COc1cc(C(=O)NC[C@@H]2CCCN3CCCC[C@H]23)cc(OC)c1OC`, the inhibition at 100 µM with Aorta [1] worked out at 7%. The EC50 in [2] worked out at 17 nM; in experiment [7], 2620 nM. Besides, the Activity in experiment [6] was found to be 79%; in experiment [8], 56%; in experiment [9], 11%.
For the compound `Cc1cccc(C)c1NCC[C@@H]1CCCN2CCCC[C@H]12`, the inhibition at 50 µM in the experiment on Aorta [10] came to 28%. The EC50 is 6890 nM in experiment [11], 340 nM in experiment [2] and 460 nM in [7]. Moreover, the Activity is 72% in experiment [12]; 89% in experiment [4]; 208% in [13]; 175 ms in experiment [14]; 170 ms in [15]; 160 ms in [18]. Further, the Activity in experiment [19] was determined as 157 ms; in experiment [20] it was 154 ms; in the experiment on Heart [30], 182 bpm; in the experiment on Heart [31], 171 bpm; in the experiment with Heart [32], 163 bpm; in the experiment with Heart [33], 142 bpm. Besides, in the experiment on Heart [34], the Activity worked out at 136 bpm. Moreover, the AV conduction time is 58 ms in experiment [16]; 59 ms in experiment [26]; 57 ms in experiment [27]; 56 ms in experiment [28]; 53 ms in experiment [29]. Moreover, the Ratio in experiment [17] is 3. Further, the intraventricular conduction time came out at 21 ms in [21]; 20 ms in experiment [22]; 20 ms in experiment [23]; 19 ms in experiment [24]; 19 ms in experiment [25].
For `O=C(Cn1nc2ccc(Cl)cc2n1)NC[C@@H]1CCCN2CCCC[C@H]12`, the inhibition at 100 µM in the experiment with Aorta [1] is 26%. The EC50 in [2] is 74 nM. Also, the Activity in experiment [3] was found to be 27%; in [35], 92%; in experiment [36], 28%.
